Source: PubChem
Scp-1 inhibitor: inhibitors of human Scp-1 phosphatase; Q9GZU7; Recombinant Scp1, phosphopeptide, malachite green phosphate absorbance; inhibition, % at 20 µM; hit rate 0.88% among 340,000; AID 493091;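 active = inhibition above about 50% at 20 µM, limit read from the data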;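 also: plate controls were DMSO wells with enzyme for no effect and wells lacking enzyme for full effect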
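Test system: SCP-1 phosphatase catalytic domain, residues 76-261 | Compound dosing: One concentration, 20 µM, with 1.0% DMSO | Schedule: 45 min room-temperature reaction, 5 min colour, 30 min stabiliser | Detection: Absorbance at 630 nm | Read-out basis: % inhibition of SCP-1 phosphate liberation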
LMPTP block: blocks human LMPTP phosphatase; recombinant LMPTP-A, OMFP fluorogenic substrate, fluorescence intensity; P24666; inhibition, % at 20 µM; hit rate 0.22% among 360,000;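 active = compounds that cut the enzyme signal by at least half of the control window in the single-dose screen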;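 also: plate controls were DMSO wells with enzyme plus substrate for no effect and substrate without enzyme for full effect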
Target sequence (P24666 whole entry, looked up): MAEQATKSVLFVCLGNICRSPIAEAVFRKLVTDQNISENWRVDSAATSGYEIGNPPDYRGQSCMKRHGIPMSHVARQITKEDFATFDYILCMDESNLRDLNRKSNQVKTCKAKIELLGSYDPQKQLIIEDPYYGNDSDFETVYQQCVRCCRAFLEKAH
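test system = LMPTP-A | amount = 0.625 nM LMPTP-A final | reagent = fluorogenic phosphatase substrate OMFP at 400 µM final | incubation = 50 min at room temperature | benchmarks = no-enzyme low control, uninhibited high control | medium = Bis-Tris pH 6.0, DTT, detergent | signal = fluorescence intensity of OMFP turnover product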
HKDC1 inh: inhibitors of human hexokinase HKDC1; hit rate 0.16% among 340,000; AID 493160; recombinant HKDC1, G6PDH/diaphorase resazurin coupled fluorescence; inhibition, % at 20 µM; Q2TB90;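 active = inhibition above about 35% when tested at 20 µM, limit read from the data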;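 also: plate controls were DMSO wells with enzyme for no effect and DMSO wells lacking enzyme for full effect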
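System: Recombinant HKDC1 hexokinase | Amount: HKDC1 at 5 µg/mL | Reagent: Glucose with 1 mM ATP | Doses: Single 20 µM dose | Incubation: Reaction time 90 min, room temperature, protected from light | Signal: Coupled resazurin fluorescence, excitation 525 nm, emission 613 nm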
STEP block: blocks human striatal-enriched tyrosine phosphatase. recombinant STEP, OMFP fluorogenic substrate, fluorescence. inhibition, % at 20 µM. hit rate 0.25% among 360,000. AID 588621;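 active = inhibition at 20 µM, scaled per plate between control wells, above about 37%, limit read from the data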;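 also: 0% = DMSO with enzyme and substrate and 100% = substrate only without enzyme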
Target sequence (P54829 whole entry, looked up): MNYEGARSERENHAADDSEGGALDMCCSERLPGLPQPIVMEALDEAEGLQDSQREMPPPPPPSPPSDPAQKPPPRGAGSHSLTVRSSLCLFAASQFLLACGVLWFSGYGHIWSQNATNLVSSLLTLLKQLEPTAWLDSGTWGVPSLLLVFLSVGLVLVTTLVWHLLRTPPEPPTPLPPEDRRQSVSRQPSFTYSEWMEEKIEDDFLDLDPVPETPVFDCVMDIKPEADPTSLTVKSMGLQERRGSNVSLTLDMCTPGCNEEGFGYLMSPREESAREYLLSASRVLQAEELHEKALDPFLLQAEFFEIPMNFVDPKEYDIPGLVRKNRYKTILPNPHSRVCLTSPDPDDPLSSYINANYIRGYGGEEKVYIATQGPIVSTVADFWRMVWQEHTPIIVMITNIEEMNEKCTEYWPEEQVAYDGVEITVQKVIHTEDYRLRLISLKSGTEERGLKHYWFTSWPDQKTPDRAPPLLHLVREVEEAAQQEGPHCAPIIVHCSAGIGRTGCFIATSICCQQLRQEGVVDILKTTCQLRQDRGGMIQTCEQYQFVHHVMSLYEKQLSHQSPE
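Material: STEP (striatal-enriched tyrosine phosphatase) enzyme, cell-free | Medium: 50 mM Bis-Tris pH 6.0 with 2.5 mM DTT and 0.005% Tween 20 | Read-out: Percent inhibition scaled to no-enzyme and uninhibited-enzyme controls, plate-pattern corrected | Signal: Fluorescence read at 480 nm ex / 540 nm em | Times: 20 min reaction, room temperature, in the dark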
SUMO1 PPI mod: modulators of human SUMO1-mediated protein-protein interactions; inhibition, % at 20 µM; hit rate 0.33% among 360,000; SUMO1 binding to a labelled peptide, TR-FRET, 1 h; AID 602429; P63165; in the data active = inhibition above about 37%
DNMT1 block: inhibitors of human DNMT1; P26358; DNMT1 molecular beacon, Hinp1I cleavage, fluorescence; inhibition (reported as % activation of signal), % at 10 µM; hit rate 0.83% among 360,000; AID 588458; in the data active = inhibition above about 50%
Starred values were filed as active, the others as inactive; . = no result shown; + = active, no number; ! = not confirmed by another sample. An excerpt weighted towards active compounds, which were near 1.8% of everything screened.

SMILES	Scp-1 inhibitor	LMPTP block	HKDC1 inh	STEP block	SUMO1 PPI mod	DNMT1 block
CC(C)NC1(C#N)CCN(Cc2ccccc2)CC1	-9.6	-1.2	-9.8	-3.5	4.7	4.2
CCOC(=O)C1=C(C)N(CCCCCC(=O)O)C(=O)NC1c1cccc([N+](=O)[O-])c1 (stereo not drawn)	-5.9	-1.0	-0.6	1.4	-3.8	92.2*
COc1cccc(NC(=O)COC(=O)c2ccccc2SCC(=O)N2CCCC2)c1	-1.2	-0.7	-1.0	1.6	-3.4	0.0
CCn1c(=NC(=O)c2ccc(N3C(=O)CCC3=O)cc2)sc2c(OC)ccc(OC)c21	58.0*	3.6	1.7	3.5	-30.2	2.1
COc1ccccc1C(=O)NC(=Nc1nc2ccccc2o1)NC(=O)c1ccccc1OC	-6.7	1.4	3.0	-2.7	67.0*!	0.2
O=C1/C(=C/C=C/c2ccco2)SC(=S)N1c1ccc(O)cc1	59.4*	58.1*	6.3	16.0	60.0*	93.5*
Cc1ccc(C(=O)c2ccccc2C(=O)OCC(=O)NC(=O)NC(C)(C)C)cc1	0.4	-1.3	-0.3	1.3	44.7*	2.2
O=S1(=O)CC(N2CCSCC2)CN1Cc1cn(Cc2ccc(F)cc2)nn1 (stereo not drawn)	.	0.7	.	.	-0.6	.
COc1cc(/C=c2\sc3nc(=O)c(-c4ccccc4)nn3c2=O)ccc1OCCC(C)C	-7.4	1.8	-7.2	-1.4	3.8	-1.9
O=C(NCCCN1CCCC1=O)Nc1ccc(Br)cc1Cl	-2.0	0.3	-1.2	-0.8	-4.2	-0.4
COc1ccc(CCn2c(C3CCCCC3)nc3c(c(=O)c4ccccc4n3C)c2=O)cc1	0.9	103.7*	4.4	97.6*	34.4	6.6
CCC(C)(C(=O)NC1CCCC1)N(C(=O)Cc1cccs1)c1c(C)n(C)n(-c2ccccc2)c1=O (stereo not drawn)	-7.4	0.6	-1.7	-0.6	0.8	3.6
CCC(=O)C1CCCN(C(=O)c2ccc(OC)c(OC3CCN(C(C)=O)CC3)c2)C1 (stereo not drawn)	-6.9	-1.4	-0.2	-2.5	42.9*	1.9
CCc1ccc(NC(=O)C(C)OC(=O)CC(NC(C)=O)c2ccccc2)cc1 (stereo not drawn)	-1.4	-0.8	-4.0	-1.0	3.4	1.6
Cc1ccc([N+](=O)[O-])cc1S(=O)(=O)NCCc1cn2ccccc2n1	6.0	0.5	-6.3	-0.8	-23.7	1.4
CCOC(=O)C1(C)CCCCCN1C(=O)c1snnc1C (stereo not drawn)	.	-1.1	.	0.4	-0.7	1.5
Cc1ccc(OCC(=O)N(C)CC(=O)Nc2ccccc2Cl)c([N+](=O)[O-])n1	15.6	-0.5	-4.8	-1.6	-18.6	4.7
O=C(O)c1ccccc1NS(=O)(=O)c1cccc(-n2sc3ccccc3c2=O)c1	94.9*	-1.2	14.8	7.6	30.1	4.5
CCCCNC(=O)C1CC(=O)N(CCc2ccccc2)C1 (stereo not drawn)	-6.8	-1.7	-7.6	3.5	0.8	0.3
Oc1ccc(N=Cc2ccc(O)c(O)c2)cc1	3.2	14.1	25.0	9.5	50.8*	65.4*
Cc1cccn2c(=O)c(/C=N/O)c(Nc3ccccc3F)nc12	-11.4	15.8	7.7	1.9	51.9*	11.4
Cc1ccc(Cn2c(CCNc3nc(-c4ccc(C)cc4)cs3)nc3cc(C(=O)NCCCO)ccc32)cc1	-3.0	2.0	-2.7	-0.8	51.9*	-77.8
COc1ccc(/C=N/OCC(=O)N=Nc2c(O)[nH]c3ccc(Br)cc23)cc1	-3.2	5.2	-10.5	3.2	-9.1	79.2*
COc1ccc(-c2oc3ccc(N4CCOCC4)cc3c2C#CC2(O)CCCCC2)cc1	-2.3	5.9	8.3	0.9	-1.8	-31.6
COC(=O)c1cccc(Nc2nc(-c3cccnc3)nc3ccccc23)c1	0.9	-21.1	5.7	1.2	46.1*	-8.8
SMILES	Scp-1 inhibitor	LMPTP block	HKDC1 inh	STEP block	SUMO1 PPI mod	DNMT1 block
C=C(C)C(=O)Nc1cccc(C2=NOC3(C2)C[C@@H](C(N)=O)N(C(=O)c2ccc(OC)cc2)C3)c1 (stereo partly drawn)	99.4*	2.3	-4.0	13.2	106.8*	95.8*
O=C(O)C1CCN(c2ccc(Cl)nn2)CC1	-1.8	-2.3	-7.4	-5.5	-5.4	1.6
O=C(Cc1ccc([N+](=O)[O-])cc1)NCC1CCCO1 (stereo not drawn)	-7.1	0.2	-2.0	-1.9	-10.4	-3.1
COCCN1C(=NCCCOC(C)C)N[C@@H](c2ccccc2)C(C(=O)OC)=C1C	54.6*	-2.3	-2.0	-2.1	2.0	3.0
CC[n+]1cc(-c2ccccc2)nc(N2CCOCC2)n1	98.8*	-1.5	16.4	-1.9	-25.2	5.6
Cc1c(NS(=O)(=O)c2cc(C(=O)O)ccc2Cl)c(=O)n(-c2ccccc2)n1C	4.0	-1.0	-3.7	-0.6	-0.7	4.2
COc1ccc(OC)c(-c2csc(NC(=O)Cn3[nH]c(=O)c4ccccc4c3=O)n2)c1	-0.7	0.2	2.3	4.5	64.0*	-6.3
CCCc1nc2c(ccc3ccccc32)cc1CC	-11.0	1.8	4.5	2.4	0.2	1.4
CC(C)(C)N1C(=O)c2ccccc2NC(=O)C1C(=O)Nc1ccc2c(c1)OCCO2 (stereo not drawn)	.	-1.1	.	.	-0.1	.
Nc1ccc(-c2c3ccc(=O)cc-3oc3cc(O)ccc23)cc1C(=O)O	3.6	10.2	4.9	-60.1	-355.8	+
COc1ccccc1NC(=O)CSc1nc(=O)n(CCN2CCOCC2)c2c1CCC2	-0.6	0.1	-3.5	1.0	4.6	0.4
Cc1c2cc[n+](CCN3CCCCC3)cc2c(C)c2c1[nH]c1ccc(O)cc12	-10.4	48.2	20.2	5.3	91.9*	0.7
CN(C)c1ccc(NC(=O)CSc2n[nH]c(-c3ccncc3)n2)cc1	-10.2	0.1	-0.5	-0.7	1.0	0.0
COc1ccccc1CNc1nc(-c2cc(C)n(C)c2C)cs1	3.5	11.2	1.9	-2.2	-1.2	75.7*
CCOc1ccc(C(=O)N/N=C/c2ccc(-c3ccc(S(=O)(=O)Nc4ncccn4)cc3)o2)cc1	-2.8	1.6	-3.7	0.7	18.9	3.9
COc1ccc2[nH]c(=O)c(CN(C3CCCCC3)C(c3nnnn3Cc3ccco3)C(C)C)cc2c1 (stereo not drawn)	10.8	1.6	36.9*	-3.6	21.9	39.1
CCCCN1C(=O)C(=O)NC[C@@H]1CC1CCCCC1	.	6.5	.	.	44.7*	.
CCOC(=O)NCc1ccc2c(c1)cc(C)n2C	-8.4	4.2	1.8	6.1	-27.5	-12.3
CCN1/C(=C/C=C/c2oc3ccc4ccccc4c3[n+]2CC)Oc2ccc3ccccc3c21	36.0	.	50.8*	.	.	.
CC(=O)c1c(C)[nH]c(C(=O)OCC(=O)N2CCc3ccccc32)c1C	5.7	-0.3	-3.3	-3.7	-4.6	50.1*
